Square brackets hold non-standard residues; d marks the D form. Peptide text beside a SMILES is read from it. sY = N[C@@H](Cc1ccc(OS(=O)(=O)O)cc1)C(=O)O; Nle = CCCC[C@H](N)C(=O)O

In experiment [1] the target is Receptor-type tyrosine-protein phosphatase F (Homo sapiens) (UniProt P10586). Description: Inhibitory activity against phosphatase (LAR) at a concentration of 100 uM. Summed up: (§1)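 Purified recombinant human enzyme constructs; PTP1B is a C-terminally truncated soluble form, tested alongside LAR and SHP-2. Activity is read as the initial rate of p-nitrophenyl phosphate (pNPP) hydrolysis and reported as percent inhibition. PTP1B is tested at 100, 10 and 1 µM, or 10 and 1 µM in the salicylate series; LAR and SHP-2 at 100 µM.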

Experiment [2] in a line: Uptake of 2-DOG (2-deoxyglucose) into L6 myocytes in the presence of half-maximal concentration of insulin at 100 uM. It is filed as functional, Rattus norvegicus. The essentials: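 L6 myotubes are exposed to compound at 100 µM with 10 nM insulin, a dose eliciting about 50% of maximal uptake. The initial rate of 2-[3H]deoxyglucose uptake is measured, with L-[14C]glucose marking extracellular space, and normalized to recovered lysate protein. Net insulin-dependent transport with inhibitor is expressed as a percent of that without inhibitor.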

For experiment [3], the target named is T1, Tyrosine-protein phosphatase non-receptor type 11 (Homo sapiens) (UniProt Q06124).
T1 sequence (whole entry): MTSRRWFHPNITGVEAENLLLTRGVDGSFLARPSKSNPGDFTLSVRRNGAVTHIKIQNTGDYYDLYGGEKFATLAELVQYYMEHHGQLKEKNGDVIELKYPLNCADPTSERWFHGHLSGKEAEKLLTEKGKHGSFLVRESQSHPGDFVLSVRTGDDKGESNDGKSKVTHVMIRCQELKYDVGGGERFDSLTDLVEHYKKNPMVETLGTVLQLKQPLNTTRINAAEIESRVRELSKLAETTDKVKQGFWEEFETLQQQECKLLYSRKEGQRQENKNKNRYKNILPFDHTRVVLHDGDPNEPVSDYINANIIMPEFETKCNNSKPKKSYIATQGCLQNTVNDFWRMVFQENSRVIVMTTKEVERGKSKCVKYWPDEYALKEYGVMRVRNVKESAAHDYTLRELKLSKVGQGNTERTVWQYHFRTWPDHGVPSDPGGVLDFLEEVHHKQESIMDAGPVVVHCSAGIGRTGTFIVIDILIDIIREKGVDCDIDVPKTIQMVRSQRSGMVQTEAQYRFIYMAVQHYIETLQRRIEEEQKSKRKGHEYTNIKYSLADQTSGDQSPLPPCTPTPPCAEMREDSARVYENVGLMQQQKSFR
Nature of the experiment: Inhibition of recombinant human phosphatase (SHP-2) at a concentration of 100 uM. The essentials: as §1

The target in experiment [4] is T2, Tyrosine-protein phosphatase non-receptor type 1 (Homo sapiens) (UniProt P18031).
T2 sequence (whole entry): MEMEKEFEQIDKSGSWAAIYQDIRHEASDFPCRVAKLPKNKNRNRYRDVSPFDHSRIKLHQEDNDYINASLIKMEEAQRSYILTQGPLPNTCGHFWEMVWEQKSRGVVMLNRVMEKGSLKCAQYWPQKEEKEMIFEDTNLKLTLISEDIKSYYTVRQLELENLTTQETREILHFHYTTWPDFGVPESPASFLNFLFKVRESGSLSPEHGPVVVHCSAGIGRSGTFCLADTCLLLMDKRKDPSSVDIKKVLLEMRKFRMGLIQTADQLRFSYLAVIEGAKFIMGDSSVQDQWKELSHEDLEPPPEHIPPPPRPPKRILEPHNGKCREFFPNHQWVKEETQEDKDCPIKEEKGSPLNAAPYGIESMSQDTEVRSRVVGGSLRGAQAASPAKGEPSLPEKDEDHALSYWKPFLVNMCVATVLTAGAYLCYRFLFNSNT
Description: Inhibitory activity against human protein tyrosine phosphatase 1B (PTP1B) at a concentration of 1 uM. The essentials: as §1

The target in experiment [5] is T2, Tyrosine-protein phosphatase non-receptor type 1 (Homo sapiens). Nature of the experiment: Inhibitory activity against human protein tyrosine phosphatase 1B (PTP1B) at a concentration of 100 uM. The essentials: as §1
For experiment [6] the target is unchanged. Nature of the experiment: Inhibitory activity against human protein tyrosine phosphatase 1B (PTP1B) at a concentration of 10 uM. The essentials: as §1
Experiment [7] concerns the target T3, Tyrosine-protein phosphatase non-receptor type 1 (Homo sapiens, UniProt P18031).
T3 sequence (P18031 whole entry): T2 sequence (whole entry)
Description: Inhibitory activity against human protein tyrosine phosphatase 1B (PTP1B). The essentials: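 Ki against a C-terminally truncated, soluble recombinant human PTP1B. Initial rates of pNPP hydrolysis are measured, and the Ki is computed by the Cornish-Bowden direct linear method.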

Chain of Receptor-type tyrosine-protein phosphatase F (Homo sapiens) (P10586 whole entry, the tested form may be a part): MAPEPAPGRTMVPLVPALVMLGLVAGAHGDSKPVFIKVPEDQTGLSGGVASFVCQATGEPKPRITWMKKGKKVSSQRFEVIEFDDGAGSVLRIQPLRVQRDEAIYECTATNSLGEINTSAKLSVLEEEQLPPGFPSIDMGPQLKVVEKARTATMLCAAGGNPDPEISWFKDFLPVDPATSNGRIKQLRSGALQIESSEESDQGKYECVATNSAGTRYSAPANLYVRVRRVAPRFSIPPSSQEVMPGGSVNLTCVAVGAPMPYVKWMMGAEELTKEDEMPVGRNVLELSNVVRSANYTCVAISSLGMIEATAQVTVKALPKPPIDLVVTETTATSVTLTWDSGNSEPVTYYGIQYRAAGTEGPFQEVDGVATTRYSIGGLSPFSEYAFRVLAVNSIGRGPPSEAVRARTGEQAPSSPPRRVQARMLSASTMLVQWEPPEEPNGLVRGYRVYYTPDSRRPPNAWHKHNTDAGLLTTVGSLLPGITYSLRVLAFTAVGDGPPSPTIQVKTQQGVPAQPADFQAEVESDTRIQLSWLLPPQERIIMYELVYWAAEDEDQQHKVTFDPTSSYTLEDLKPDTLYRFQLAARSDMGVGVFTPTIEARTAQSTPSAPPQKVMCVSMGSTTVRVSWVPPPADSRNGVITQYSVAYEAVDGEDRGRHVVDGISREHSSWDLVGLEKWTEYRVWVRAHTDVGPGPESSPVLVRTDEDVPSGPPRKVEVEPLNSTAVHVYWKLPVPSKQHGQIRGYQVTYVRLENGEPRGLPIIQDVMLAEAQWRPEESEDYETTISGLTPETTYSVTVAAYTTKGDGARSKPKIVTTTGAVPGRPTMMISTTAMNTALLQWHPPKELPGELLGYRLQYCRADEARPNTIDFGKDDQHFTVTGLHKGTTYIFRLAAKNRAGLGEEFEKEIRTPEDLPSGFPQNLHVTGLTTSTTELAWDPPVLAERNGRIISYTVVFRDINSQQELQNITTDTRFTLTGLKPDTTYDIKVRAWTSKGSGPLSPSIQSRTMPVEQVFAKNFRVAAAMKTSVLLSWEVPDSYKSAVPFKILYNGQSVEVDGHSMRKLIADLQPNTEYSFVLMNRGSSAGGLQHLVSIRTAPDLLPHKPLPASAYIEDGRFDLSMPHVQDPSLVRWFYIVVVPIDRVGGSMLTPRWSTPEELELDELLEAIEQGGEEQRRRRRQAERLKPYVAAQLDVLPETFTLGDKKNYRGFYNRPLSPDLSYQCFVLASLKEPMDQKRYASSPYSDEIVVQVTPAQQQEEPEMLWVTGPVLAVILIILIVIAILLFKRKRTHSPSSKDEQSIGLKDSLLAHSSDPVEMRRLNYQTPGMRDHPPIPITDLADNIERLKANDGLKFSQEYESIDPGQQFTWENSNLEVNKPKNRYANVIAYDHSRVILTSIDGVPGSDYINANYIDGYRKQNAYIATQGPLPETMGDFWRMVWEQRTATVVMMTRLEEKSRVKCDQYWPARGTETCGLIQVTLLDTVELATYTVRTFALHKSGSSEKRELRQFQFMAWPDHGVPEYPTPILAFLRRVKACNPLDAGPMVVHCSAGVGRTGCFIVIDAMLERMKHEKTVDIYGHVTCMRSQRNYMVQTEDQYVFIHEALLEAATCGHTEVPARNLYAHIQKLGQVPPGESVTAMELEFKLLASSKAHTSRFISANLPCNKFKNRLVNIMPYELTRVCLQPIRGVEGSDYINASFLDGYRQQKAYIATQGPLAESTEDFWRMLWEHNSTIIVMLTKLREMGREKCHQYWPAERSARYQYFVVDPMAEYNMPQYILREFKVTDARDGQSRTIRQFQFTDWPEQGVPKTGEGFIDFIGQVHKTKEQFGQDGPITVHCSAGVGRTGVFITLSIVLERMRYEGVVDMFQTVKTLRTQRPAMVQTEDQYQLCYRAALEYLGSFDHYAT

On to `CCCCCNC(=O)[C@H](Cc1ccc(OC(C(=O)O)C(=O)O)cc1)NC(=O)[C@H](CCSC)NC(=O)OC(C)(C)C`, for which the inhibition (commonly the change of the read-out against control, counted positive when it falls) was determined as 0% in experiment [1]; 4% in experiment [3]; 5% in experiment [4]; 82% in experiment [5]; 25% in experiment [6]. Moreover, the “Control Uptake” value in experiment [2] is listed as 74%.
For the compound `CCCCCNC(=O)[C@H](Cc1ccc(OC(C(=O)O)C(=O)O)cc1)NC(=O)[C@H](CC(N)=O)NC(=O)OC(C)(C)C`, the inhibition in experiment [1] was 0%; in experiment [3], 8%; in experiment [4], 9%; in experiment [5], 85%; in experiment [6] it was 40%. The “Control Uptake” value in experiment [2] was found to be 110%.
Regarding `CCCCCNC(=O)[C@H](Cc1ccc(OCC(=O)O)c(C(=O)O)c1)NC(=O)[C@H](Cc1ccccc1)NC(=O)Oc1ccccc1`, the inhibition in experiment [1] amounted to 0%; in experiment [3], 11%; in experiment [4] it was 43%; in experiment [6], 85%. Moreover, the “Control Uptake” value in experiment [2] stood at 103%. The affinity in experiment [7] corresponds to a Ki of 0.87 µM.
In the case of `CCCCCNC(=O)[C@H](Cc1ccc(OCC(=O)O)c(C(=O)O)c1)NC(=O)[C@H](Cc1ccccc1)NC(=O)Cc1ccc(C(F)(F)F)cc1`, the inhibition was 0% in experiment [1], 28% in experiment [3], 39% in experiment [4] and 85% in experiment [6]. Further, the “Control Uptake” value in experiment [2] is listed as 130%. Also, the affinity in experiment [7] corresponds to a Ki of 0.59 µM.
As for `CCCCCNC(=O)[C@H](Cc1ccc(OC(C(=O)O)C(=O)O)cc1)NC(=O)[C@H](Cc1cccc2ccccc12)NC(=O)OC(C)(C)C`, the inhibition in experiment [1] is 34%; in experiment [3] it was 8%; in experiment [4] it was 3%; in experiment [5] it was 86%; in experiment [6] it was 33%. Besides, the “Control Uptake” value in experiment [2] was determined as 84%.
`CCCCCNC(=O)[C@H](Cc1ccc(OC(C(=O)O)C(=O)O)cc1)NC(=O)[C@H](CCc1ccccc1)NC(=O)OC(C)(C)C`: the inhibition in experiment [1] turned out to be 7%; in experiment [3], 0%; in experiment [4] it was 2%; in experiment [5], 77%; in experiment [6], 17%. The “Control Uptake” value in experiment [2] worked out at 104%.
Turning to `CCCCCNC(=O)[C@H](Cc1ccc(OC(C(=O)O)C(=O)O)cc1)NC(=O)[C@H](Cc1c(F)c(F)c(F)c(F)c1F)NC(=O)OC(C)(C)C`, the inhibition in experiment [1] is 8%; in experiment [3], 0%; in experiment [4] it was 5%; in experiment [5], 80%; in experiment [6], 25%. The “Control Uptake” value in experiment [2] was found to be 100%.
`CCCCCNC(=O)[C@H](Cc1ccc(OC(C(=O)O)C(=O)O)cc1)NC(=O)[C@H](COCc1ccccc1)NC(=O)OC(C)(C)C`: the inhibition in experiment [1] was 3%; in experiment [3], 0%; in experiment [4], 3%; in experiment [5], 71%; in experiment [6], 19%. Further, the “Control Uptake” value in experiment [2] is listed as 79%.
For `CCCCCNC(=O)[C@H](Cc1ccc(OC(C(=O)O)C(=O)O)cc1)NC(=O)[C@H](CC[S+](C)[O-])NC(=O)OC(C)(C)C` (stereo partly specified), the inhibition in experiment [1] stood at 0%; in experiment [3], 6%; in experiment [4], 7%; in experiment [5], 67%; in experiment [6], 21%. Further, the “Control Uptake” value in experiment [2] was 70%.
As for `CCCCCNC(=O)[C@H](Cc1ccc(OC(C(=O)O)C(=O)O)cc1)NC(=O)[C@H](Cc1ccccc1)NC(=O)CCNC(=O)OC(C)(C)C`, the inhibition in experiment [1] turned out to be 2%; in experiment [3], 8%; in experiment [4] it was 14%; in experiment [5], 93%; in experiment [6], 62%. The “Control Uptake” value in experiment [2] was found to be 87%.
Regarding `CCCC[C@H](NC(=O)[C@H](Cc1ccc(OS(=O)(=O)O)cc1)NC(=O)[C@H](CC(=O)O)NC(C)=O)C(N)=O` (Ac-Asp-[sY]-[Nle]-NH2), in experiment [7], the Ki (in general, the dissociation constant of the complex between target and ligand, obtained from inhibition or displacement) is 5 µM.
As to `CCCCCNC(=O)[C@H](Cc1ccc(OC(C(=O)O)C(=O)O)cc1)NC(=O)[C@H](Cc1ccccc1)NC(=O)CCOC`, the inhibition in experiment [1] was 6%; in experiment [3], 11%; in experiment [4] it was 19%; in experiment [5], 94%; in experiment [6], 65%. In addition, in experiment [2], the “Control Uptake” value was 104%.
For the compound `CCCCCNC(=O)[C@H](Cc1ccc(OC(C(=O)O)C(=O)O)cc1)NC(=O)[C@H](CSCc1ccccc1)NC(=O)OC(C)(C)C`, the inhibition in experiment [1] came out at 0%; in experiment [3] it was 0%; in experiment [4], 3%; in experiment [5] it was 83%; in experiment [6], 16%. Besides, the “Control Uptake” value in experiment [2] is recorded as 89%.
Take `CCCCCNC(=O)[C@H](Cc1ccc(OC(C(=O)O)C(=O)O)cc1)NC(=O)[C@H](Cc1ccc2ccccc2c1)NC(=O)OC(C)(C)C`: the inhibition was 4% in experiment [1]; 3% in experiment [3]; 3% in experiment [4]; 90% in experiment [5]; 29% in experiment [6]. The “Control Uptake” value in experiment [2] was 62%.
Regarding `CCCCCNC(=O)[C@H](Cc1ccc(OC(C(=O)O)C(=O)O)cc1)NC(=O)[C@H](Cc1ccccc1)NC(=O)CCN(CC)CC`, the inhibition in experiment [1] was determined as 0%; in experiment [3], 14%; in experiment [4], 12%; in experiment [5] it was 92%; in experiment [6], 54%. The “Control Uptake” value in experiment [2] was 89%.
On to `CCCCCNC(=O)[C@H](Cc1ccc(OC(C(=O)O)C(=O)O)cc1)NC(=O)[C@H](Cc1ccccc1)NS(C)(=O)=O`, for which the inhibition in experiment [1] is 0%; in experiment [3] it was 8%; in experiment [4], 9%; in experiment [5], 86%; in experiment [6] it was 40%. In addition, in experiment [2], the “Control Uptake” value was 93%.
Turning to `CCCCCNC(=O)[C@H](Cc1ccc(OC(C(=O)O)C(=O)O)cc1)NC(=O)[C@H](Cc1c[nH]c2ccccc12)NC(=O)OC(C)(C)C`, the inhibition in experiment [1] was determined as 18%; in experiment [3] it was 9%; in experiment [4] it was 10%; in experiment [5], 89%; in experiment [6], 44%. Moreover, the “Control Uptake” value in experiment [2] came to 92%.
For `CCCCCNC(=O)[C@H](Cc1ccc(OC(C(=O)O)C(=O)O)cc1)NC(=O)[C@H](Cc1ccc(O)cc1)NC(=O)OC(C)(C)C`, the inhibition in experiment [1] was found to be 0%; in experiment [3], 5%; in experiment [4], 10%; in experiment [5] it was 90%; in experiment [6], 50%. Also, the “Control Uptake” value in experiment [2] is given as 96%.
As for `CCCCCNC(=O)[C@H](Cc1ccc(OC(C(=O)O)C(=O)O)cc1)NC(=O)[C@H](Cc1ccccc1)NS(=O)(=O)Cc1ccccc1`, the inhibition in experiment [1] is 6%; in experiment [3], 10%; in experiment [4], 4%; in experiment [5], 62%; in experiment [6], 16%. For the same compound, in experiment [2], the “Control Uptake” value is 98%.
For `CCCCCNC(=O)[C@H](Cc1ccc(OCC(=O)O)c(C(=O)O)c1)NC(=O)[C@H](Cc1ccccc1)NC(=O)CCC(=O)O`, the Ki in experiment [7] amounted to 0.22 µM.
For the compound `CCCCCNC(=O)[C@H](Cc1ccc(OC(C(=O)O)C(=O)O)cc1)NC(=O)[C@H](CC1CCCCC1)NC(=O)OC(C)(C)C`, the inhibition in experiment [1] turned out to be 4%; in experiment [3], 0%; in experiment [4] it was 1%; in experiment [5], 88%; in experiment [6] it was 18%. Also, in experiment [2], the “Control Uptake” value was determined as 93%.

The values are drawn from ChEMBL document CHEMBL1136635, “Modification of the N-terminus of peptidomimetic protein tyrosine phosphatase 1B (PTP1B) inhibitors: identification of analogues with cellular activity” (Bioorg Med Chem Lett, 2003).
